Results reported in ChEMBL document CHEMBL1134715, “Aryloxy substituted N-arylpiperazinones as dual inhibitors of farnesyltransferase and geranylgeranyltransferase-I” (Bioorg Med Chem Lett, 2001).
pIC50: −log10 of the molar value. Values after ≈ are worked out from the molar mass of the structure shown.

Tests used:
[1] = molecular target: T1, Geranylgeranyl transferase type I (Homo sapiens, UniProt P49354+P53609); test: In vitro inhibition against human Geranylgeranyl transferase type I catalyzed by incorporation of [3H]- GGPP (geranylgeranyl pyrophosphate) into biotinylated peptide corresponding to the c-terminus of human Ki-Ras; type: protein-complex assay
How it was run: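 Human GGPTase-I transferred [3H]GGPP onto a biotinylated human Ki-Ras C-terminal peptide. Enzyme and inhibitor were preincubated 30 min with 5 mM ATP before reaction. Some values were instead run without preincubation. IC50 is the concentration halving incorporation.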

[2] = molecular target: T2, Protein farnesyltransferase (Homo sapiens, UniProt P49354+P49356); test: In vitro inhibition against human Farnesyltransferase catalyzed by incorporation of [3H]- FPP into recombinant Ras-CVIM; type: protein-complex assay
[3] = molecular target: T1, Geranylgeranyl transferase type I; test: Minimal concentration required to inhibit Rap 1a processing (prenylation) in PSN-1 cell; type: functional, cell-based
Rat1 [4] = test: Inhibition of colony formation in v-H-ras-transformed RAT1 cells; type: functional; conditions: Rattus norvegicus
How it was run: (§1)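 Anchorage-independent growth of ras-transformed RAT1 cells in soft agar, read as colony formation. Potency is reported as IC90 for blocking colonies.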

[5] = molecular target: T2, Protein farnesyltransferase; test: Concentration required to displace 50% of a radiolabeled farnesyltransferase inhibitor from FPTase in cultured Ha-Ras transformed RAT1 cells; type: functional, cell-based
Rat1 [6] = test: Inhibition of colony formation in K-ras-transformed RAT1 cells, ranges from 0.3-1; type: functional; conditions: Rattus norvegicus; how it was run: as §1
Rat1 [7] = test: Percent RAT1 cell survival at 10 uM assessed by MTT viability staining; type: functional; conditions: Rattus norvegicus, read-out: Survival

Row | Compound | pIC50 [1] | pIC50 [2] | MIC [3] [µM] | pIC50 [5] | IC90 (Rat1 [4]) [µM] | IC90 (Rat1 [6]) [µM] | viability at 10 µM (Rat1 [7]) [%]
1 | O=C1CN(Cc2cncn2Cc2cccc(Oc3ccccc3)c2)CCN1c1cccc(Cl)c1 | 7.19 |  |  |  |  |  | 
2 | O=C1CN(Cc2cncn2Cc2cccc(Oc3ccccc3)c2)CCN1c1ccc(Cl)cc1 | 6.87 | 6.17 |  |  |  |  | 
3 | N#Cc1ccc(Cn2cncc2CN2CCN(c3cccc(Cl)c3)C(=O)C2)cc1 [L-778123 FREE BASE] |  |  | 1 (≈ 0.406 µg/mL) |  | 0.1 |  | 
4 | N#Cc1ccc(Cn2cncc2CN2CCN(c3cccc(Cl)c3)C(=O)C2)cc1Oc1ccc2ccccc2c1 | 6.70 | 9.00 |  | 7.32 |  |  | 
5 | N#Cc1ccc(Cn2cncc2CN2CCN(c3cccc(Cl)c3)C(=O)C2)cc1Oc1ccc2c(c1)CCCC2 | 6.54 | 8.40 |  |  |  |  | 
6 | N#Cc1ccc(Cn2cncc2CN2CCN(c3cccc(Cl)c3)C(=O)C2)cc1Oc1ccccc1 | 7.66 | 8.15 | 1 (≈ 0.498 µg/mL) | 6.96 | 0.3 | 1 | 80
7 | O=C1CN(Cc2cncn2Cc2cccc(Oc3ccccc3)c2)CCN1c1ccc(C(F)(F)F)cc1 | 6.81 | 5.24 |  |  |  |  | 
8 | N#Cc1cc(Cn2cncc2CN2CCN(c3cccc(Cl)c3)C(=O)C2)ccc1Oc1ccccc1 | 6.09 | 8.05 |  |  |  |  | 

More lines, in order of rising pIC50 [1], values ahead:

Row | pIC50 [1] | pIC50 [2] | MIC [3] [µM] | pIC50 [5] | Compound | IC90 (Rat1 [4]) [µM] | IC90 (Rat1 [6]) [µM] | viability at 10 µM (Rat1 [7]) [%]
9 | 7.21 | 7.49 |  | 6.51 | N#Cc1ccc(Cn2cncc2CN2CCN(c3cccc(Cl)c3)C(=O)C2)cc1Oc1ccc(OCc2ccccc2)cc1 |  |  | 
10 | 7.28 | 7.96 | 1 (≈ 0.499 µg/mL) | 7.77 | N#Cc1ccc(Cn2cncc2CN2CCN(c3cccc(Cl)c3)C(=O)C2)cc1Oc1cccnc1 |  |  | 
11 | 7.70 | 8.40 |  | 7.03 | N#Cc1ccc(Cn2cncc2CN2CCN(c3cccc(Cl)c3)C(=O)C2)cc1Oc1cccc(Cl)c1 |  |  | 
12 | 7.82 | 7.72 |  | 6.46 | N#Cc1ccc(Cn2cncc2CN2CCN(c3cccc(Cl)c3)C(=O)C2)cc1Oc1ccc(Cl)cc1 |  |  | 
13 | 7.92 | 7.74 |  | 6.59 | N#Cc1ccc(Cn2cncc2CN2CCN(c3cccc(Cl)c3)C(=O)C2)cc1Sc1ccccc1 |  |  | 
14 | 8.89 | 8.60 | 3 (≈ 1.67 µg/mL) | 8.10 | N#Cc1ccc(Cn2cncc2CN2CCN(c3cccc(Cl)c3)C(=O)C2)cc1Oc1cccc(OCCO)c1 |  |  | 
15 | 9.15 | 8.15 | 0.3 (≈ 0.16 µg/mL) | 7.39 | N#Cc1ccc(Cn2cncc2CN2CCN(c3cccc(Cl)c3)C(=O)C2)cc1Oc1ccccc1Cl |  |  | 
